Measurements taken from ChEMBL document CHEMBL4002557, “Phenanthrenes from Juncus inflexus with Antimicrobial Activity against Methicillin-Resistant Staphylococcus aureus” (2016).
Converted amounts (≈) assume the structure as drawn. The source made the active and inactive calls. No cut-off for these calls is given here.

Tests used:
Type in all cases: functional
Staphylococcus aureus [1] = experiment: Antibacterial activity against methicillin-resistant Staphylococcus aureus ATCC 43300 at 10 mg/ml after 24 hrs by disk diffusion method; conditions: for zone of inhibition at 10000 µg/mL: ATCC 43300, 24 h, read-out: DIZ
Procedure, shortened: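 Disk diffusion. Pure compounds were diluted to 10 mg/mL in DMSO, and 50 μL was loaded onto 6 mm sterile paper disks. Disks were placed on agar seeded with bacterial suspension (0.5 McFarland, (1−2) × 10^8 CFU/mL), with solvent as negative control. Incubation was 37 °C, 24 h, aerobic. Inhibition-zone diameter was measured including the disk. Done in triplicate.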

Staphylococcus aureus [2] = experiment: Ratio of MIC for methicillin-sensitive Staphylococcus aureus in dark to MIC for methicillin-sensitive Staphylococcus aureus in presence of UVA irradiation
Staphylococcus aureus [3] = experiment: Antibacterial activity against methicillin-resistant Staphylococcus aureus ATCC 43300 after 24 hrs by microdilution method; conditions: ATCC 43300, 24 h
Procedure, shortened: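 Broth microdilution in 96-well plates. DMSO stocks (50 mg/mL) were serially diluted in Mueller-Hinton broth to final 2.5 mg/mL–4.9 μg/mL. Inoculum was 0.5 McFarland, (1−2) × 10^8 CFU/mL. Controls were sterility, DMSO/inoculum negative and vancomycin positive. Incubation was 37 °C, 24 h, aerobic. MIC was the lowest concentration with no visible growth. Run twice in triplicate.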

Staphylococcus aureus [4] = experiment: Antibacterial activity against methicillin-resistant Staphylococcus aureus ATCC 43300 at 5 ug/disk after 24 hrs by disk diffusion method; conditions: ATCC 43300, 24 h, read-out: DIZ

Cc1cc2ccc3c(C)c(O)ccc3c2cc1[C@@H]1CC=Cc2c3c(c(C)c(O)c21)CCc1c-3ccc(O)c1C
diameter of the inhibition zone (DIZ) (Staphylococcus aureus [1]): inactive

C=Cc1cc(O)cc2c1-c1ccc(O)c(C)c1CC2 [EFFUSOL]
Ratio (Staphylococcus aureus [2]): 16

C=Cc1cc2c(cc1C)CCc1c-2ccc(O)c1C
diameter of the inhibition zone (DIZ) (Staphylococcus aureus [1]): inactive

C=Cc1c(C)c(O)cc2c1ccc1c(C)c(O)ccc12
zone of inhibition at 10000 µg/mL (Staphylococcus aureus [1]): 10 mm | MIC (Staphylococcus aureus [3]): 25 µg/mL (≈ 94.6 µM)

C=C[C@@]1(C)C(=O)C2=C(C[C@H]1O)c1ccc(O)c(C)c1CC2
diameter of the inhibition zone (DIZ) (Staphylococcus aureus [1]): inactive

COc1cc(-c2cc(=O)c3c(O)cc(O)cc3o2)ccc1O
diameter of the inhibition zone (DIZ) (Staphylococcus aureus [1]): inactive

CN[C@H](CC(C)C)C(=O)N[C@H]1C(=O)N[C@@H](CC(N)=O)C(=O)N[C@H]2C(=O)N[C@H]3C(=O)N[C@H](C(=O)N[C@H](C(=O)O)c4cc(O)cc(O)c4-c4cc3ccc4O)[C@H](O)c3ccc(c(Cl)c3)Oc3cc2cc(c3O[C@@H]2O[C@H](CO)[C@@H](O)[C@H](O)[C@H]2O[C@H]2C[C@](C)(N)[C@H](O)[C@H](C)O2)Oc2ccc(cc2Cl)[C@H]1O [VANCOMYCIN]
zone of inhibition at 5 µg/disc (Staphylococcus aureus [4]): 15.5 mm

C=CC1=C(C)C(=O)C=C2c3ccc(O)c(C)c3CC[C@]21O
zone of inhibition at 10000 µg/mL (Staphylococcus aureus [1]): 12 mm | MIC (Staphylococcus aureus [3]): 12.5 µg/mL (≈ 44.3 µM)

C=Cc1c(C)c(O)cc2c1-c1ccc(O)c(C)c1CC2
zone of inhibition at 10000 µg/mL (Staphylococcus aureus [1]): 12 mm | MIC (Staphylococcus aureus [3]): 25 µg/mL (≈ 93.9 µM) | Ratio (Staphylococcus aureus [2]): 2

C=Cc1c(C)c(O)cc2c1-c1ccc(OC)c(CO)c1CC2
zone of inhibition at 10000 µg/mL (Staphylococcus aureus [1]): 7 mm | MIC (Staphylococcus aureus [3]): 100 µg/mL (≈ 337 µM)

COC(C)c1cc(O)c(C)c2c1-c1ccc(O)c(C)c1CC2 (racemic)
diameter of the inhibition zone (DIZ) (Staphylococcus aureus [1]): inactive

C=Cc1c(C)c(O)cc2c1CCc1c-2ccc(O)c1C
diameter of the inhibition zone (DIZ) (Staphylococcus aureus [1]): inactive

C=Cc1c(C)c(O)cc2ccc3c(C)c(O)ccc3c12
diameter of the inhibition zone (DIZ) (Staphylococcus aureus [1]): inactive

C=Cc1cc2c(ccc3c(C)c(O)ccc32)cc1C
diameter of the inhibition zone (DIZ) (Staphylococcus aureus [1]): inactive
